Two molecules from ChEMBL document CHEMBL1914440, “Discovery of potent, selective, and orally bioavailable alkynylphenoxyacetic acid CRTH2 (DP2) receptor antagonists for the treatment of allergic inflammatory diseases” (J Med Chem, 2011) can be followed below.

Data set [1] addresses T1, Prostaglandin D2 receptor 2 (Homo sapiens, UniProt Q9Y5Y4).
T1 sequence (Q9Y5Y4 whole entry): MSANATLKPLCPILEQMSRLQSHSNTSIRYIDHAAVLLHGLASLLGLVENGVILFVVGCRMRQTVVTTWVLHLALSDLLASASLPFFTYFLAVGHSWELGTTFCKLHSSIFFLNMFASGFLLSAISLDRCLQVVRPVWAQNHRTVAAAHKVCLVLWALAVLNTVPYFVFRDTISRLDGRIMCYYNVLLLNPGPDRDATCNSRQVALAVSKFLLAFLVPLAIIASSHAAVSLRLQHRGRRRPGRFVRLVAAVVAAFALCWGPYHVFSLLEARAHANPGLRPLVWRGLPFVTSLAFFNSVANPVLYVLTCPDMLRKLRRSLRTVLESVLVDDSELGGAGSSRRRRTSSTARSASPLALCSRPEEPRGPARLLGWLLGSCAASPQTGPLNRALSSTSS
Put plainly: Displacement of [3H]PGD2 from human CRTH2 expressed in chinese hamster CHO cells by liquid scintillation counting. In kind it is cell-based. Put shortly: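 Scintillation proximity competition assay: 2–5 μg human CRTH2 cell membranes, 1.5 nM [3H]PGD2, WGA-SPA beads, 10 mM HEPES/KOH pH 7.4, 10 mM MnCl2, protease inhibitors, 1% DMSO; 90 min, room temperature, shaking. Nonspecific binding defined with 1 μM PGD2. Ki by Cheng–Prusoff, mean of ≥3 independent dose–response experiments.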
Background: Loss of bound radioactivity is the signal in a displacement assay; it reports binding, not function.

Data set [2] is described as follows: Percentage unbound in human plasma. It is filed as ADME, cell-free.
Data set [3] is described as follows: Percentage unbound in rat plasma. It is filed as ADME, cell-free.
The nature of data set [4]: Percentage unbound in mouse plasma. In kind it is ADME, cell-free.
A short description of data set [5]: Intrinsic clearance in human liver microsomes assessed per mg of protein at 1 uM by LC/MS/MS analysis. It is filed as ADME, Microsome. A general note: Liver microsomes are vesicles of endoplasmic reticulum, rich in cytochrome P450 enzymes.
Data set [6] can be described thus: Intrinsic clearance in rat liver microsomes assessed per mg of protein at 1 uM by LC/MS/MS analysis. It is filed as ADME, Microsome.
Data set [7] can be described thus: Apparent permeability across human Caco2 cells at 1 uM after 2 hrs by LC/MS/MS analysis. It is filed as ADME, cell-based. Conditions: Caco-2.
Data set [8] is described as follows: Clearance in BALB/c mouse at 5 mg/kg, po by LC/MS/MS analysis. It is filed as ADME, organism-based. Also on record: dose 5 mg/kg, route oral. The note with it: in vivo.
Data set [9] in a line: Thermodynamic solubility of the compound in 50 mM phosphate buffered saline at pH 7.4. In kind it is physicochemical. Conditions: read-out: Therm_solubility. The gist of the method:
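Thermodynamic solubility measured in 50 mM PBS at pH 7.4.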

Data set [10] in a line: Half life in Sprague-Dawley rat at 1 mg/kg, iv and 5 mg/kg, po by LC/MS/MS analysis. In kind it is ADME, organism-based. Conditions: in vivo.
Data set [11] is described as follows: Half life in BALB/c mouse at 1 mg/kg, iv and 5 mg/kg, po by LC/MS/MS analysis. It is filed as ADME, organism-based. Conditions: in vivo.
The target of data set [12] is T2, Prostaglandin D2 receptor 2 (Mus musculus, UniProt Q9Z2J6).
T2 sequence (Q9Z2J6 whole entry): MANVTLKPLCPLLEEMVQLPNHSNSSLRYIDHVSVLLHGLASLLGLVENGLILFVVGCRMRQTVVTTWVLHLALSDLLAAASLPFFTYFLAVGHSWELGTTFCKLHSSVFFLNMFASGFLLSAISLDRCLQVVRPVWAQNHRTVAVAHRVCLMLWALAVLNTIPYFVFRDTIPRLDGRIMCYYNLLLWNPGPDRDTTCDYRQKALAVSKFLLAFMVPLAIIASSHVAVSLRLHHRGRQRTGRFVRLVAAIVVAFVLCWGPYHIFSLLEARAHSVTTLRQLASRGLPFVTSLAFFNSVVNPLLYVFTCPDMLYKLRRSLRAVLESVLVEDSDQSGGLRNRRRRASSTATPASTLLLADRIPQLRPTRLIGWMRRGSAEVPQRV
Description: Displacement of [3H]PGD2 from mouse CRTH2 expressed in human HEK cells by liquid scintillation counting. It is filed as cell-based, HEK293. The gist of the method:
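Mouse CRTH2 cDNA stably expressed in HEK293(EBNA) cells (hygromycin-selected) and membranes made by nitrogen cavitation. SPA competition uses 2–5 μg membranes, 1.5 nM [3H]PGD2, HEPES/KOH pH 7.4 with 10 mM MnCl2, 1% DMSO, 90 min at room temperature. Nonspecific binding defined with 1 μM PGD2. Ki by Cheng–Prusoff, ≥3 independent experiments.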

For data set [13], the target named is T1, Prostaglandin D2 receptor 2. Put plainly: Displacement of [3H]PGD2 from human CRTH2 expressed in chinese hamster CHO cells by liquid scintillation counting in the presence of 0.1% BSA. It is filed as cell-based. The gist of the method: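 Scintillation proximity assay on 2–5 μg human CRTH2 membranes with WGA-SPA beads and 1.5 nM [3H]PGD2. Buffer: 10 mM HEPES/KOH pH 7.4, 10 mM MnCl2, protease inhibitors, 1% DMSO, 0.1% BSA. Incubated 90 min at room temperature with shaking. Nonspecific binding defined with 1 μM PGD2. Ki by Cheng–Prusoff, mean of at least three independent dose–response experiments.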

The target is the same in data set [14]. Description: Antagonist activity at human CRTH2 expressed in human CHO cells by cellular dielectric spectroscopy.
The target is the same in data set [15]. Put plainly: Antagonist activity at human CRTH2 expressed in […] by cellular dielectric spectroscopy in the presence of PGD2 and 0.1% BSA. It is filed as functional, cell-based. Put shortly: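 CHO-CRTH2 cells grown in HAM's F12 with 10% FCS and 400 μg/mL Geneticin, seeded at 100000 cells/well, 24 h at 37 °C. Washed in HBSS plus 10 mM HEPES pH 7.4 with 1% DMSO and 0.1% BSA. Compound added, then PGD2 at its EC80.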

Data set [16] addresses Cytochrome P450 2C9 (Homo sapiens, UniProt P11712). Put plainly: Inhibition of human recombinant CYP2C9 expressed in baculovirus infected insect cells preincubated for 15 mins measured after 30 mins by luminescence analysis. In kind it is ADME.
The species named for data set [17] is Rattus norvegicus. Put plainly: Inhibition of rat GABA gated chloride ion channel at 10 uM. The gist of the method:
(§1)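 Selectivity screen: panel of 50 receptor and ion-channel targets, tested at 10 μM; EP2 by binding assay; GABA-gated Cl− channel from rat. Result expressed as % inhibition.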

The target in data set [18] is Prostaglandin E2 receptor EP2 subtype (Homo sapiens) (UniProt P43116). Put plainly: Inhibition of EP2 receptor at 10 uM. The gist of the method:
as §1

Data set [19] can be described thus: Kinetic solubility of the compound in 2% DMSO. It is filed as physicochemical. The note with it: read-out: Kinetic_solubility.
Data set [20] is described as follows: Kinetic solubility of the compound in phosphate buffered saline. The note with it: read-out: Kinetic_solubility. It is filed as physicochemical.
The nature of data set [21]: Lipophilicity, log D of the compound at pH 7.4. In kind it is physicochemical. The note with it: buffer.
Data set [22] can be described thus: Clearance in BALB/c mouse at 0.2 mg/kg, iv and 1 mg/kg, po by LC/MS/MS analysis. In kind it is ADME, organism-based. Conditions: in vivo. The gist of the method: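 Low-dose cassette PK in mouse: 0.2 mg/kg iv and 1 mg/kg po.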
Data set [23] can be described thus: Oral bioavailability in BALB/c mouse at 1 mg/kg by LC/MS/MS analysis. It is filed as ADME, organism-based. Conditions: in vivo. Put shortly: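 Oral bioavailability in mouse from a 1 mg/kg po dose given in a cocktail (cassette) experiment.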
Data set [24] is described as follows: Half life in BALB/c mouse at 0.2 mg/kg, iv by LC/MS/MS analysis. The note with it: in vivo. More on the design: dose 0.2 mg/kg, route intravenous. In kind it is ADME, organism-based.
Data set [25] in a line: Half life in BALB/c mouse at 1 mg/kg, po by LC/MS/MS analysis. Also on record: dose 1 mg/kg, route oral. In kind it is ADME, organism-based. Conditions: in vivo.
Data set [26] is described as follows: Volume of distribution at steady state in BALB/c mouse at 0.2 mg/kg, iv and 1 mg/kg, po by LC/MS/MS analysis. The note with it: in vivo, read-out: Vdss.

Values after ≈ are worked out from the molar mass of the structure shown.

Chain of Prostaglandin E2 receptor EP2 subtype (Homo sapiens) (P43116 whole entry): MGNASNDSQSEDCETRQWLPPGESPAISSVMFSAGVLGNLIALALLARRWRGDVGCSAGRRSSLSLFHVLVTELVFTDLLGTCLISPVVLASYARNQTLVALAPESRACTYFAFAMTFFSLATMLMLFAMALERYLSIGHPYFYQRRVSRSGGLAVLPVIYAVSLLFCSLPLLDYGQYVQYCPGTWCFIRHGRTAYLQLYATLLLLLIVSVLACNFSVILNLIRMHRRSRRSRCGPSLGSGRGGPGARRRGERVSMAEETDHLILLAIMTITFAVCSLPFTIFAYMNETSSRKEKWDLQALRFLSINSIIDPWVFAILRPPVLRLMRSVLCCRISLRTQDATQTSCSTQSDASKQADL
Chain of Cytochrome P450 2C9 (P11712 whole entry): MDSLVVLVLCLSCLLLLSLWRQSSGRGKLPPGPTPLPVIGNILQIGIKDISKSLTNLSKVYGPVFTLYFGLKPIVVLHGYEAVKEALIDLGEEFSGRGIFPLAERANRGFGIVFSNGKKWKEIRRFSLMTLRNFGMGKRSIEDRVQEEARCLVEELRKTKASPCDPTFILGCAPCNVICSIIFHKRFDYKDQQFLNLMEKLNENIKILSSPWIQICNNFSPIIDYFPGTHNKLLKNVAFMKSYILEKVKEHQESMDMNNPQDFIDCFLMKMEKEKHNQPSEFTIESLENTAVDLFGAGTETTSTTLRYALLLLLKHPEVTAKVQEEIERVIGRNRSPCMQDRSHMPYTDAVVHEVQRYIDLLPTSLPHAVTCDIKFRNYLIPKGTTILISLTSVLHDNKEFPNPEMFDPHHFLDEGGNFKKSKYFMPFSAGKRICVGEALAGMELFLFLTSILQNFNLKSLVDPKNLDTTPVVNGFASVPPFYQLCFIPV

The Ki is the equilibrium dissociation constant of an inhibitor or competing ligand from its target. Low readings indicate tighter binding, high ones weaker binding. By fraction unbound is commonly meant free concentration divided by total concentration. For orientation: microsomal CLint means the rate of metabolic loss divided by the concentration. A higher microsomal CLint goes with faster metabolism. Broadly, the Papp is a coefficient for how fast a substance crosses the barrier. The term CL/F denotes clearance divided by bioavailability, as obtained after extravascular dosing. In general, half-life refers to the time in which the quantity being followed falls by half. A lower half-life goes with fast loss. With `CCCS(=O)(=O)c1cccc(C#Cc2cc(Cl)ccc2OCC(=O)O)c1`, the Ki in data set [1] came out at 9 nM. Besides, the fraction unbound in data set [2] worked out at 0.008; in [3], 0.01; in [4], 0.024. The microsomal CLint at 1 µM in [5] was 11 µL/min/mg; in [6] it was below 10 µL/min/mg. For the same molecule, the Papp at 2 h, 1 µM in data set [7] worked out at 11.8 ×10⁻⁶ cm/s. For the same molecule, the CL/F in data set [8] is 5 mL/min/kg. For the same molecule, the solubility thermodynamic in data set [9] turned out to be 760 µg/mL (≈ 1930 µM). Further, the half-life is 4.4 h in [10] and 2.2 h in data set [11].

A word on the IC50: it is the midpoint of a concentration-inhibition curve. What is called inhibition is the share of the control response that was lost under treatment. A word on the logD: it is the decadic logarithm of the distribution of all forms, ionised or not, between an organic phase and buffer at a given pH. High values mean a more lipophilic compound, low ones a more hydrophilic compound. As a reminder, the bioavailability is the share of a dose that reaches the circulation, judged against a reference dose that is usually intravenous. A low value points to poor availability. In the case of `O=C(O)COc1ccc(Cl)cc1C#Cc1cccc(Cl)c1`, the results for the Ki in [1] and in data set [12] were 29 nM and 37.4 nM, respectively. Besides, the IC50 in data set [13] was found to be 29 nM; in data set [14], 114 nM; in data set [15] it was 1200 nM; in [16], 1440 nM. For the same molecule, the inhibition is 76% in [17] and 66% in [18]. Also, the fraction unbound in data set [2], in data set [3] and in data set [4] was below 0.003 in each case. Moreover, the microsomal CLint at 1 µM in data set [5] amounted to 12 µL/min/mg; in data set [6], 27 µL/min/mg. Besides, the solubility kinetic in data set [19] and in data set [20] was above 200 µM in each case. In addition, the Papp at 2 h, 1 µM in data set [7] came out at 18.4 ×10⁻⁶ cm/s. The molecule further yielded a logD in data set [21] of 0.5. The molecule further gave a clearance in [22] of 16.7 mL/min/kg. In data set [23], this molecule gave a bioavailability of 82%. The half-life was 0.3 h in data set [24] and 1.6 h in [25]. In addition, the Vd in data set [26] amounted to 0.3 L/kg.
